The text below walks through data of BindingDB's records for doi:10.1021/jm901214q (Abbott Laboratories, 2010).

As a reminder, the EC50 is the concentration that produces a half-maximal response.

In this experiment the target is Cannabinoid receptor 2 (Homo sapiens, UniProt P34972). In words: Agonist activity at human recombinant CB2 receptor expressed in HEK293 cells coexpressing Galphaq/o5 assessed as calcium mobilization by FLIPR assay. In outline:
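HEK cells stably coexpressing human CB2 and chimeric Gαq/o5 were seeded at 75 000 cells/well the day before and loaded with no-wash calcium dye. Mean ± SEM, ≥3 experiments in duplicate.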
In general terms: A change in cytosolic calcium serves as a functional read-out for many receptors and channels.

Chain of Cannabinoid receptor 2 (P34972 whole entry): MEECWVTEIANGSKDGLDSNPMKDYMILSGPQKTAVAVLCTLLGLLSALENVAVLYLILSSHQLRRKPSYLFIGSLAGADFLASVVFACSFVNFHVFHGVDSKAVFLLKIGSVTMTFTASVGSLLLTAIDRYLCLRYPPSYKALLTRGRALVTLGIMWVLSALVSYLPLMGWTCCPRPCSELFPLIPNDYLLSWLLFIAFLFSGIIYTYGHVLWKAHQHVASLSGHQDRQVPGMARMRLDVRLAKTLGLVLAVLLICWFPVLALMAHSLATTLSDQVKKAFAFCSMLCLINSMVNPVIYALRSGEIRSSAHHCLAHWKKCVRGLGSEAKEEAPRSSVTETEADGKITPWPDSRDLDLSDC

`CN1CCCCC1Cn1cc(C(=O)c2cc([N+](=O)[O-])ccc2I)c2ccccc21` (stereo unspecified) [3-[(2-iodo-5-nitrophenyl)carbonyl]-1-[(1-methylpiperidin-2-yl)methyl]-1H-indole]: the EC50 is greater than 10 µM.
